CXCR6 block: CXCR6 receptor inhibitors, primary screen, cell-based, beta-arrestin, luminescence, CHO-K1 PathHunter, 1536-well. C-X-C chemokine receptor type 6 (Homo sapiens), O00574. inhibition, % at 20 µM. 0.36% of 360,000 active. AID 602244, 2012; in the data active = inhibition above about 34%, passing the limit was not always enough;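 also: antagonist mode with CXCL16 agonist at 10 nM final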
EBI2 antag: EBI2 receptor antagonists, beta-arrestin recruitment, primary screen, cell-based, luminescence, 7a,25-OHC stimulation, uHTS | 7a,25-OHC stimulated | AID 651636, 2012 | 0.81% of 360,000 active | inhibition, % at 5 µM; in the data active = inhibition above about 38%;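 also: enzyme fragment complementation signal reports receptor beta-arrestin coupling in cells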
Target sequence (P32249 whole entry, looked up, the tested form may be a part): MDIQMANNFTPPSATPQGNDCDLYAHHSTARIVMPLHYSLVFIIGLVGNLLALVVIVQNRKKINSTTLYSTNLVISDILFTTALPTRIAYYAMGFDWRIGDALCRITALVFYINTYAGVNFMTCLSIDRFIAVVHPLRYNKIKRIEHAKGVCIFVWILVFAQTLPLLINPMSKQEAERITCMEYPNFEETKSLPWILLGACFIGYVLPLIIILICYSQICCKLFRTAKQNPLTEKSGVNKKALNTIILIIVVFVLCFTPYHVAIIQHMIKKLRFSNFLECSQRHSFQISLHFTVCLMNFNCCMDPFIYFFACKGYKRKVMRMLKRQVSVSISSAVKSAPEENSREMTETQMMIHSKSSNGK
APJ antag: antagonists of human apelin receptor APJ, primary screen, CHO-K1 cells, beta-arrestin complementation, luminescence. P35414. inhibition, % at 20 µM. 0.32% of 330,000 active;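 active = inhibition above about 40% at 20 µM, limit read from the data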;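 also: cells challenged with 10 nM apelin-13 agonist together with compound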
APJ ag: agonists of human apelin receptor APJ, primary screen, CHO-K1 cells, PathHunter beta-arrestin, luminescence; P35414; AID 2520, 2010; activation, % at 20 µM; 0.11% of 330,000 active; 0% DMSO wells, 100% apelin;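 active = activation more than six SD over the plate average, tested at 20 µM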
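Assay system – PathHunter CHO-K1 APJ (AGTRL-1) beta-arrestin reporter cells · Compound – one dose, 20 µM compound, 1% DMSO · Timing – compound 90 min 25 °C, reagent 1 h · Measured by – luminescence from split beta-galactosidase complementation, Galacton Star/Emerald II substrate · Measure – beta-arrestin recruitment to APJ as agonist activity, luminescent signal · Benchmarks – DMSO vs Apelin-13 10 nM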
CCR6 antagonist: CCR6 receptor antagonists, primary screen, cell-based, CHO-K1, luminescence, beta-arrestin, uHTS; C-C chemokine receptor type 6 (Homo sapiens), P51684; CHO-K1 CCR6 PathHunter beta-arrestin, CCL20-stimulated; inhibition, % at 20 µM; 0.49% of 340,000 active;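 active = compounds whose inhibition of the agonist-driven luminescence signal at 20 µM reaches about 50%, limit read from the data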;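 also: cells stimulated with CCL20 at 14 nM final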
EBI2 antag conf: EBI2 antagonist hit retest, beta-arrestin, confirmation, cell-based, single concentration, luminescence, 7a,25-OHC stimulation. 29% of 2,400 active. 7a,25-OHC antagonism. AID 651997, 2013. shares compounds with EBI2 antag. inhibition, % at 5 µM;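 active = inhibition of at least 50%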
EBI2 ag: EBI2 agonist activity of antagonist hits, confirmation, counter-screen for EBI2 antagonist project, cell-based, single concentration, agonist mode, luminescence; shares compounds with EBI2 antag; EBI2-expressing cells, 60 min; 0% vehicle, 100% 7α,25-dihydroxycholesterol control; activation, % at 5 µM; 2,400 tested, under 10 active; AID 652000, 2013;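 active = activation of at least 50%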
bGal cs: E. coli beta-galactosidase enzyme inhibition, confirmation, counter-screen for EBI2 antagonist project, biochemical, luminescence, single concentration. AID 652176, 2013. 1% of 2,400 active. shares compounds with EBI2 antag. purified beta-galactosidase, luminescent Galacton Star, 15 min. inhibition, % at 5 µM;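 active = replicate-average signal at least 3 plate SD below neutral wells, shown as high inhibition, flagging enzyme-inhibiting false positives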;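 also: higher means stronger loss of beta-gal luminescence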
Numbers stand for hits; – = inactive; · = no result shown. An excerpt weighted towards active compounds, which were near 1.5% of everything screened.

SMILES	CXCR6 block	EBI2 antag	APJ antag	APJ ag	CCR6 antagonist	EBI2 antag conf	EBI2 ag	bGal cs
COc1ccc(NC(=O)c2cc3ccccc3cc2OC)cc1	–	65	–	–	–	–	–	–
COc1ccc(/C=N/NC(=O)c2ccc(NC(=O)C3CCCCC3)cc2)cc1O	–	–	–	–	–	·	·	·
CCC1CCC(c2nnc(-c3ccc(Br)cc3)o2)CC1 (stereo not drawn)	–	50	–	–	–	–	–	–
COc1ccc(-c2[nH]ncc2CN2CCN(C(=O)c3ccco3)CC2)cc1F	–	–	–	–	–	·	·	·
C[C@H](NC(=O)c1ccc(C(C)(C)C)cc1)C(=O)N1CCN(C/C=C/c2ccccc2)CC1	–	72	–	–	–	54	–	–
COc1ccc(-n2c(=S)[nH]c3cc(C(=O)NCc4cccnc4)ccc3c2=O)c(OC)c1	–	–	–	–	–	·	·	·
CN(C)CCN(C)C1CN(Cc2ccc([N+](=O)[O-])cc2)S(=O)(=O)C1 (stereo not drawn)	–	–	·	·	·	·	·	·
COc1ccc(CNC(=O)C(=O)NCCC2CCCCN2S(=O)(=O)c2ccc(C)cc2)cc1 (stereo not drawn)	–	–	–	–	–	·	·	·
COc1ccc(Nc2nc(-c3sc(C)nc3C)cs2)cc1	–	53	–	–	–	53	–	–
CCc1ccc(CN(C)C(=O)c2cc(=O)c3ccccc3o2)cc1	–	86	–	–	–	65	–	–
COc1ccc(C(CNC(=O)c2cc(F)c(F)c(F)c2F)N2CCOCC2)cc1 (stereo not drawn)	–	–	–	–	–	·	·	·
O=C(COC(=O)c1c(Cl)cccc1Cl)Nc1cc(Cl)ccc1Oc1ccccc1	–	–	–	–	–	·	·	·
Cc1ccc(S(=O)(=O)Nc2c(NC3CCCCC3)c3ccccc3oc2=O)cc1C	–	–	–	–	–	·	·	·
O=C(/C=C/c1cccs1)N1CCC2(CC1)Oc1ccc(Cl)cc1C(=O)C21CC(c2ccccc2)=NO1 (stereo not drawn)	–	61	–	–	–	–	–	–
O=C(c1cc2cc(Br)ccc2o1)N1CCCCC1	–	57	–	–	–	–	–	–
COc1ccc(CCNC(=O)CSc2cn(Cc3cccc(C)c3)c3ccccc23)cc1OC	–	55	–	–	–	–	–	–
NC(CC(=O)O)c1ccc(F)cc1 (stereo not drawn)	–	–	–	–	–	·	·	·
O=C(Nc1cccc(Cl)c1)N1CCN(C/C=C/c2ccccc2)CC1	–	55	–	–	–	–	–	–
